Measured values collected from several papers.
Each line is one published result; the experiments were not run side by side.
Organism: Staphylococcus aureus
Effect on: microbial growth

Fc1cccc(Cl)c1-c1nc2ccccc2[nH]1 — MIC (broth dilution; ATCC29213 MSSA): 64 µg/mL
COc1c(C)c(OS(=O)(=O)c2ccc3ccccc3c2)c(C)c(OS(=O)(=O)c2ccc3ccccc3c2)c1C(=O)/C=C/c1ccccc1 — MIC (broth dilution; ATCC25923): 5000 µg/mL
COc1ccc(-c2cc3c(C)nc(N)nc3n([C@H]3CC[C@H](OCCO)CC3)c2=O)cn1 — MIC (NCTC8325): > 30 µM
C/C(=C\c1ccc(C#N)cc1)C(=O)Nc1ccc(C(=O)N[C@@H](CC(N)=O)C(=O)Nc2ccc(C(=O)Nc3ccc(C(=O)Nc4ccc(C(=O)O)cc4)c(O)c3OCC(C)C)cc2)cc1 — MIC (ATCC29213): 0.06 µg/mL
O=C1NC(=S)S/C1=C\c1ccc(-c2ccc(N(c3ccccc3)c3ccccc3)cc2)cc1 — MIC (broth dilution; ATCC6538): 500 µg/mL
CO[C@H]1/C=C/O[C@@]2(C)Oc3c(C)c(O)c4c(O)c(c(/C=N/N5CCN(C)CC5)c(O)c4c3C2=O)NC(=O)/C(C)=C\C=C\[C@H](C)[C@H](O)[C@@H](C)[C@@H](O)[C@@H](C)[C@H](OC(C)=O)[C@@H]1C — MIC (broth dilution; ATCCBAA44): 2 µg/mL
CC1=NN(CNc2ccc(C(=O)O)cc2)C(=O)C1=NNn1c(-c2ccccc2)nc2ccccc2c1=O — MIC (broth dilution; 24 h): 50.5 µM
CNC(=O)c1cc(Oc2ccc(NC(=O)Nc3ccc(Cl)c(C(F)(F)F)c3)c(F)c2)ccn1 — MIC (NCTC8325): 3 µM
O=C(O)c1cn(C2CC2)c2cc(N3CCNCC3)c(F)cc2c1=O — MIC (ATCC43300; drug-resistant strain): 0.31 µg/mL
O=C1NC(=O)/C(=C\c2ccc3nccnc3c2)S1 — MIC (NCTC8325): > 30 µM
Cc1ccc2nc(-c3c4ccccc4cc4ccccc34)[nH]c2c1 — MIC (broth dilution; ATCC29213 MSSA): 64 µg/mL
NC[C@H]1O[C@H](O[C@H]2[C@H](O)[C@@H](O[C@H]3O[C@H](CO)[C@@H](O)[C@H](N)[C@H]3O)[C@H](N)C[C@@H]2N)[C@H](N)C[C@@H]1O — MIC (129; clinical isolate): > 100 µM
CNC(=O)c1cc(COc2nnc(Nc3ccc(Cl)cc3)c3ccoc23)ccn1 — MIC (NCTC8325): > 30 µM
CN[C@H](CC(C)C)C(=O)N[C@H]1C(=O)N[C@@H](CC(N)=O)C(=O)N[C@H]2C(=O)N[C@H]3C(=O)N[C@H](C(=O)N[C@H](C(=O)O)c4cc(O)cc(O)c4-c4cc3ccc4O)[C@H](O)c3ccc(c(Cl)c3)Oc3cc2cc(c3O[C@@H]2O[C@H](CO)[C@@H](O)[C@H](O)[C@H]2O[C@H]2C[C@](C)(N)[C@H](O)[C@H](C)O2)Oc2ccc(cc2Cl)[C@H]1O — MIC (broth dilution; 745524): 1 µg/mL
O=C(C[n+]1cc(-c2ccc(Cl)cc2)n2c1CCC2)Nc1ccc(Cl)c(Cl)c1 — MIC: 4 µg/mL
O=C(Nc1ccc(F)c(F)c1)c1cc(Cl)ccc1O — MIC (broth dilution; ATCC29213): 0.44 µg/mL
Cc1ccc2nc(-c3ccccc3Cl)[nH]c2c1 — MIC (broth dilution; ATCC29213 MSSA): 64 µg/mL
Cc1[nH]c(/C=C2\C(=O)Nc3ccccc32)c(C)c1CCC(=O)O — MIC (NCTC8325): > 30 µM
CC(C)Oc1c(NC(=O)c2ccc(NC(=O)[C@H](CC(N)=O)NC(=O)c3ccc(NC(=O)C(C)Oc4ccccc4)cc3)cc2)ccc(C(=O)Nc2ccc(C(=O)O)cc2)c1O (stereo partly drawn) — MIC (ATCC29213): > 64 µg/mL
O=C1NC(=S)N/C1=C\c1ccc(-c2ccc(N(c3ccccc3)c3ccccc3)cc2)cc1 — MIC (broth dilution; ATCC6538): > 1000 µg/mL
C#CCCCCC(=O)NC(C)C — MIC (NCTC8325): > 100 µM
